Results: ChEMBL document CHEMBL2176870 (J Med Chem, 2012)
≈ marks a conversion by molar mass, not a printed value.

How the values were obtained:
[1] = Terminal elimination half life in Sprague-Dawley rat brain at 2 x 50 mg/kg, iv; assay type: ADME, organism-based; design: dose 50 mg/kg, route intravenous; conditions: read-out: beta t1/2 (converted)
Method in brief: (§1)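 Female Sprague–Dawley rats given two iv doses of 50 mg/kg. Levels measured in plasma, liver, kidney, brain, heart and lung. Cmax reported as ng/g for tissue and ng/mL for plasma; AUC(0–∞) as ng·h/mL. Half-life is the terminal elimination value.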

[2] = Thermodynamic aqueous solubility of the compound at pH 7.4; assay type: physicochemical; conditions: buffer, read-out: Therm_solubility
[3] = Toxicity in iv dosed rat administered bid for 2 weeks; assay type: organism-based; conditions: in vivo
Method in brief: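 Rats dosed iv twice daily for 14 days. NOAEL assessed from clinical findings and from macroscopic and microscopic examination.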

[4] = AUC (0 to infinity) in Sprague-Dawley rat heart at 2 x 50 mg/kg, iv; assay type: ADME, organism-based; design: time infinity, dose 50 mg/kg, route intravenous; method in brief: as §1
Staphylococcus aureus [5] = test: Antibacterial activity against community acquired methicillin-resistant Staphylococcus aureus; assay type: functional
[6] = Toxicity in iv dosed mouse; assay type: organism-based; conditions: in vivo
Method in brief: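 Single intravenous dosing in mice; maximum tolerated dose determined.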

Canis familiaris = test: Toxicity in beagle dog assessed as cardiovascular functions up to 100 mg/kg, iv; assay type: organism-based, Canis lupus familiaris, Heart; design: dose 100 mg/kg, route intravenous; conditions: in vivo
Method in brief: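 Beagle dogs given single iv infusions up to 100 mg/kg. Clinical signs and cardiovascular function, including QT interval, were monitored.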

[7] = Inhibition of cytochrome P450; assay type: ADME
[8] = Terminal elimination half life in Sprague-Dawley rat heart at 2 x 50 mg/kg, iv; assay type: ADME, organism-based; design: dose 50 mg/kg, route intravenous; conditions: read-out: beta t1/2 (converted); method in brief: as §1
[9] = Terminal elimination half life in Sprague-Dawley rat kidney at 2 x 50 mg/kg, iv; assay type: ADME, organism-based; design: dose 50 mg/kg, route intravenous; conditions: read-out: beta t1/2 (converted); method in brief: as §1
[10] = AUC (0 to infinity) in Sprague-Dawley rat liver at 2 x 50 mg/kg, iv; assay type: ADME, organism-based; design: time infinity, dose 50 mg/kg, route intravenous; method in brief: as §1
[11] = target: T1, Enoyl-[acyl-carrier-protein] reductase [NADPH] FabI (Staphylococcus aureus, UniProt Q6GI75); test: Inhibition of Staphylococcus aureus recombinant FabI using trans-2-octenoyl N-acetylcysteamine thioester as substrate preincubated for 60 mins
T1 sequence (Q6GI75 whole entry): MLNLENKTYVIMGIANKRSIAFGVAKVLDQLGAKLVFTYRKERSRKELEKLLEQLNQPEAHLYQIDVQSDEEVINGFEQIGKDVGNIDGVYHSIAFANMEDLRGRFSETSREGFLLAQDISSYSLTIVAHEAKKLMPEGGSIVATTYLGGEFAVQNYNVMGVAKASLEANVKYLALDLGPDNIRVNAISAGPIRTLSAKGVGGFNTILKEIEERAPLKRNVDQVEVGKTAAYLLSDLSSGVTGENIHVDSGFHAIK
Method in brief: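 Recombinant S. aureus FabI (2 nM) in 50 mM ADA pH 6.5, 1 mM DTT, 0.006% Triton X-100, 50 mM NaCl. Preincubated 60 min at room temperature with 40 μM NADPH, 10 μM NADP+ and inhibitor in DMSO. Reaction started with 100 μM t-o-NAC. Inhibition versus untreated samples; IC50 by Langmuir fit.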

[12] = system: Staphylococcus haemolyticus; test: Antibacterial activity against methicillin-resistant Staphylococcus haemolyticus; assay type: functional
Staphylococcus aureus [13] = test: Antibacterial activity against methicillin-resistant Staphylococcus aureus; assay type: functional
Proteus mirabilis = test: Antibacterial activity against Proteus mirabilis; assay type: functional

CCc1cc(O)c(Oc2ccc(C(N)=O)cc2F)cc1F showed a half-life [1] of 4.2 h, a solubility thermodynamic [2] of 20 µg/mL (≈ 68.2 µM) and an NOAEL at 336 h [3] of 200 mg/kg/day. It also gave an AUC(0-inf) [4] of 23900 ng·h/mL, an MIC90 (Staphylococcus aureus [5]) of at most 0.03 µg/mL and an MTD [6] of over 200 mg/kg. The Activity (Canis familiaris) was “Non-toxic”, the “inhibition (INH)” value [7] was “Active” and the half-life [8] was 5 h. It also gave a half-life [9] of 8.5 h, an AUC(0-inf) [10] of 105000 ng·h/mL and an IC50 [11] of 12 nM. For the same molecule, the MIC90 [12] was 0.5 µg/mL (≈ 1.7 µM), the MIC90 (Staphylococcus aureus [13]) was 0.12 µg/mL (≈ 0.409 µM) and the MIC90 (Proteus mirabilis) was 2 µg/mL (≈ 6.82 µM).
